ChEMBL document CHEMBL3526053, “Species-dependent uptake of glycylsarcosine but not oseltamivir in Pichia pastoris expressing the rat, mouse, and human intestinal peptide transporter PEPT1” (Drug Metab Dispos, 2012)

What was measured:
Type in all cases: ADME
[1] = target: T1, Solute carrier family 15 member 1 (Homo sapiens, UniProt P46059); test: Drug uptake in Pichia pastoris GS115 expressing human recombinant PEPT1 at 5 uM after 30s by dual-channel liquid scintillation counting analysis in presence of glycine relative to control; conditions: 0.5 min
T1 sequence (P46059 whole entry): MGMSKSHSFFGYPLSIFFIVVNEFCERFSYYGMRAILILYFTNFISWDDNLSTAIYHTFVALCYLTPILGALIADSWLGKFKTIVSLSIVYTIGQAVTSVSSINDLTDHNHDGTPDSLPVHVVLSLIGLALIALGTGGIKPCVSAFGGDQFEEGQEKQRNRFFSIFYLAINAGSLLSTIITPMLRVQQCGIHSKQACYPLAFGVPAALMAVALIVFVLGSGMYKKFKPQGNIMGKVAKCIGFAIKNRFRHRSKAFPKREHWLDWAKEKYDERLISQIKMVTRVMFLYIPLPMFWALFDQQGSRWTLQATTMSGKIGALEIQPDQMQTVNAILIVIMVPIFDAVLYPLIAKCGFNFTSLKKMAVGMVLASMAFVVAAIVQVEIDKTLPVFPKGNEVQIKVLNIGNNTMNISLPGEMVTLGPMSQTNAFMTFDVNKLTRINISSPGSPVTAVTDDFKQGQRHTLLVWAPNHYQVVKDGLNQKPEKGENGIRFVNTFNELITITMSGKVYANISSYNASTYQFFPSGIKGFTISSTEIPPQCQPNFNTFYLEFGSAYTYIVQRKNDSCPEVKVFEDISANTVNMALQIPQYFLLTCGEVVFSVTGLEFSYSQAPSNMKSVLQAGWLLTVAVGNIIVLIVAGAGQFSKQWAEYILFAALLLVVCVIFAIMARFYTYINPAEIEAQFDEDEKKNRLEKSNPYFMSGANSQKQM
Method in brief: (§1)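 [3H]GlySar 5.0 µM final, 30-s uptake at 24°C in 100 mM potassium phosphate pH 6.5, with or without a potential inhibitor at 10 mM. Cells are methanol-induced transformants. Values are vector-subtracted and expressed as percent of buffer control. Mean ± SE (n=3). ANOVA with Dunnett's test.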

[2] = target: T2, Solute carrier family 15 member 1 (Rattus norvegicus, UniProt P51574); test: Drug uptake in Pichia pastoris GS115 expressing rat recombinant PEPT1 at 5 uM after 30s by dual-channel liquid scintillation counting analysis in presence of cephapirin relative to control; conditions: 0.5 min
T2 sequence (P51574 whole entry): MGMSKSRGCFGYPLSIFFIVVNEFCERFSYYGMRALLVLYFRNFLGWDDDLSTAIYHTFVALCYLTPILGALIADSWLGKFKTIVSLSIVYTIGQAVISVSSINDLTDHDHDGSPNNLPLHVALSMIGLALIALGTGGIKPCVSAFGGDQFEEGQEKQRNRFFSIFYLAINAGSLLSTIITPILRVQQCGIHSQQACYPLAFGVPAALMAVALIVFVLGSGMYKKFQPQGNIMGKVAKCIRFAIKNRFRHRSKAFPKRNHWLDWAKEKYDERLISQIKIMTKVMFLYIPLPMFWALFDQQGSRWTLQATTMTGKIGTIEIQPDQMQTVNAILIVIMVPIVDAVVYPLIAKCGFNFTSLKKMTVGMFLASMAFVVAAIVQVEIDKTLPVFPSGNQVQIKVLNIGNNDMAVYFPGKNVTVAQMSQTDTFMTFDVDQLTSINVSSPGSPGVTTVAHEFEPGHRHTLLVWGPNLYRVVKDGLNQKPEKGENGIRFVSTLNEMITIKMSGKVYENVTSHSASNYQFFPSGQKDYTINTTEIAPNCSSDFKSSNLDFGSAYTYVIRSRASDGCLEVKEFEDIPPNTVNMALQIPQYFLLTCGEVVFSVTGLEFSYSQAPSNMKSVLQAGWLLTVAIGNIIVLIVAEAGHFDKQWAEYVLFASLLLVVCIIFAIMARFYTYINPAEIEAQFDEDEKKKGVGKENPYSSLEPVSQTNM
Method in brief: (§2)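 Rat PEPT1 (pPIC3.5K-rPept1) in GS115 His+Mut+ transformant, methanol-induced 20-24 hr in BMMY at 30°C, washed into 100 mM potassium phosphate pH 6.5. [3H]GlySar final 5.0 µM with inhibitor at 10 mM, 30 sec at 24°C. Counts taken by liquid scintillation after 24 hr standing. Values are vector-subtracted and given as % of buffer control. Mean ± SE, n=3.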

[3] = target: T1, Solute carrier family 15 member 1; test: Drug uptake in Pichia pastoris GS115 expressing human recombinant PEPT1 at 5 uM after 30s by dual-channel liquid scintillation counting analysis in presence of cephradine relative to control; conditions: 0.5 min; method in brief: as §1
[4] = target: T2, Solute carrier family 15 member 1; test: Drug uptake in Pichia pastoris GS115 expressing rat recombinant PEPT1 at 5 uM after 30s by dual-channel liquid scintillation counting analysis in presence of valacyclovir relative to control; conditions: 0.5 min; method in brief: as §2
PEPT1 = target: T3, PEPT1 (Rattus norvegicus, UniProt P51574); test: Drug uptake in Pichia pastoris GS115 expressing rat recombinant PEPT1 at 5 uM after 30 mins by dual-channel liquid scintillation counting analysis relative to vector control; conditions: read-out: FC
T3 sequence (P51574 whole entry): T2 sequence (P51574 whole entry)
Method in brief: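 5.0 µM radiolabelled substrate ([3H]GlySar or [14C]oseltamivir) is incubated 30 min at 24°C with induced transformants in 100 mM potassium phosphate pH 6.5. Cell-associated radioactivity is counted by scintillation after standing 24 h and normalised to OD600. Results are compared with pPIC3.5K vector-alone cells. Mean ± SE (n=6).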

[5] = target: T2, Solute carrier family 15 member 1; test: Drug uptake in Pichia pastoris GS115 expressing rat recombinant PEPT1 at 5 uM after 30s by dual-channel liquid scintillation counting analysis relative to control; conditions: 0.5 min
Method in brief: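 Rat PEPT1 and vector-only (pPIC3.5K) GS115 yeast, methanol-induced 20-24 hr. Cells were washed and concentrated tenfold in 100 mM phosphate buffer pH 6.5. [3H]GlySar or [14C]oseltamivir final 5.0 µM, 24°C, 30 sec and 5 min. Nonspecific binding was measured at 0°C and zero time. Uptake is given as pmol/OD600 by scintillation counting. Mean ± SE, n=6.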

Drug uptake [1]: 130%
Drug uptake [2]: 122%
Drug uptake [3]: 23.2%
Drug uptake [4]: 5.5%
uptake ratio at 0.5 h, 5 µM (PEPT1): 100
Drug uptake [5]: 100%
SMILES: [3H]C(C(=O)O)N(C)C(=O)CN (stereo unspecified)
